Most compounds without a hit are left out; they make up all but 2.4% or so of the library.
Rin1-Abl PPI inh: inhibitors of Rin1-Abl protein binding, primary screen, biochemical, TR-FRET; Tyrosine-protein kinase ABL1 (Homo sapiens) + Ras and Rab interactor 1 (Homo sapiens), …; inhibition, % at 7.35 µM; 360,000 compounds, 0.4% hits; AID 588664, 2011; in the data active = inhibition above about 5%, passing the limit was not always enough
Neddylation inh: inhibitors of cullin neddylation, primary screen, biochemical, TR-FRET, uHTS, NAE and Ubc12; NEDD8-conjugating enzyme Ubc12 (Homo sapiens) + NEDD8-activating enzyme E1 regulatory …; inhibition, % at 25 µM; 360,000 compounds, 0.58% hits; in the data active = inhibition above about 36%
Rpn11 inh: Rpn11 (PSMD14) deubiquitinase inhibitors, primary screen, biochemical, fluorescence polarization, uHTS. 26S proteasome non-ATPase regulatory subunit 14 (Homo sapiens), O00487. AID 588493, 2011. 360,000 compounds, 0.59% hits. inhibition, % at 20 µM. human 26S proteasome, Ub4-pepOG fluorescence polarization; 20S core pre-blocked with epoxomicin;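 active = inhibition at 20 µM, scaled to each plate's controls, above about 33%, limit read from the data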
TPT1 inh: Candida albicans TPT1 enzyme inhibitors, primary screen, biochemical, fluorescence polarization. tRNA 2'-phosphotransferase TPT1 (Candida albicans SC5314). inhibition, % at 5 µM. AID 1962, 2009. recombinant caTPT1, FP RNA substrate dephosphorylation. 300,000 compounds, 0.81% hits;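 active = inhibition above the mean of all tested compounds plus 3 SD, set per screening campaign, cut at about 24% in these data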
CSN inh: inhibitors of CSN-mediated cullin deneddylation, primary screen, biochemical, fluorescence polarization, uHTS; inhibition, % at 12.5 µM; Purified CSN, SCF-Nedd8-OG deneddylation; COP9 signalosome complex subunit 5 (Homo sapiens), Q92905; 360,000 compounds, 0.38% hits; AID 651999, 2013;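 active = pattern-corrected inhibition above about 35%, with an unprinted fluorescence ratio check between 0.5 and 1.5, limit read from the data, passing the limit was not always enough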
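Assay system: purified human Csn5 enzyme expressed in HEK293T cells; measure: % inhibition; also added: SCFSkp2-Nedd8OG substrate at 10 nM final; technique: fluorescence polarization; times: reaction 90 min, room temperature; medium: Tris buffer pH 7.5, NaCl, DTT, Tween-20, trehalose, ovalbumin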
HNF4A DNA FP: change in binding of human HNF4A to DNA, primary screen, biochemical, fluorescence polarization, FITC-DNA; activity change, % at 10 µM; 360,000 compounds, 0.3% hits; 1 h; in the data active = activity change above about 30%, passing the limit was not always enough
Rpn11 confirm: Rpn11 (PSMD14) deubiquitinase inhibitors, confirmation, biochemical, fluorescence polarization, single concentration | purified human 26S proteasome, Ub4-pepOG fluorescence polarization; proteasome pretreated with epoxomicin | shares compounds with Rpn11 inh | inhibition, % at 20 µM | 1,900 compounds, 29% hits
MMP-2 inh: MMP-2 enzyme inhibition, confirmation, counter-screen for RPN11 inhibitor project, biochemical, fluorescence, single concentration; 1,900 compounds, 4% hits; AID 602330, 2012; shares compounds with Rpn11 inh; recombinant MMP-2, FRET peptide cleavage fluorescence; inhibition, % at 20 µM;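 note: human MMP-2 activated beforehand with APMA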
Target sequence (P08253 whole entry, looked up): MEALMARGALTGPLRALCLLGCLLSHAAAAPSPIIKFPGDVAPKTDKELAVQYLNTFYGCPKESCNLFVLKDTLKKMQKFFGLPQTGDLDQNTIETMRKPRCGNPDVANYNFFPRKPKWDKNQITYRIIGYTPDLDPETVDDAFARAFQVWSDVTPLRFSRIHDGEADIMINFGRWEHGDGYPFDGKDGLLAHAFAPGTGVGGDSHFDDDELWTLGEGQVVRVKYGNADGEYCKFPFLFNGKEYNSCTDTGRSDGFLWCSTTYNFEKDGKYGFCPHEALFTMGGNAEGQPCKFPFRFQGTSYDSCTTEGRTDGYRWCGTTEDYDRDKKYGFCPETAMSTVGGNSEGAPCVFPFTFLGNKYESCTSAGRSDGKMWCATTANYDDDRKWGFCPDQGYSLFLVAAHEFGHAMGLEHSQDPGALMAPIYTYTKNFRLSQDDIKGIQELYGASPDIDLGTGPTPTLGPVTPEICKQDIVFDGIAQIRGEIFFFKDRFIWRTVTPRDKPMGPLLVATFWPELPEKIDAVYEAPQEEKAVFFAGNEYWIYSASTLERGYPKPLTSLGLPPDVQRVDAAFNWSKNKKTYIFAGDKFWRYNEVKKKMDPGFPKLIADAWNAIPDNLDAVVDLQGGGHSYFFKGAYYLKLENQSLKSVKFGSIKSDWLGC
Thrombin inh: bovine thrombin protease inhibition, confirmation, counter-screen for Rpn11 inhibitor project, biochemical, fluorescence polarization, single concentration; 1,900 compounds, 13% hits; bovine thrombin cleavage of Ub4-pepOG; inhibition, % at 20 µM; shares compounds with Rpn11 inh;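 active = mean inhibition at least 40% at 20 µM, or signal 3 deviations below plate average, so some actives read negative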
Of the large screens only hits and unclear results are named; the others gave an inactive call (follow-up assays come after a bar, where shown). Cut-off read from the data, not from the text of the source, unless noted: active = inhibition above about 40%; inactive = the rest.

Cc1n[nH]c(=S)n1/N=C/c1ccccc1	none
Cc1c(OCC(N)=O)ccc2c(-c3ccccc3)cc(=O)oc12	Rpn11 inh 58 | Rpn11 confirm 47 | MMP-2 inh inactive | Thrombin inh inactive
CC(C)Cc1ccc(C(C)NC(=O)Cc2ccc(S(=O)(=O)N3CCOCC3)s2)cc1 (stereo not drawn)	none
O=C(O)c1ccc(NC(=S)Nc2ccccc2)cc1	Rpn11 inh 34 | Rpn11 confirm inactive | MMP-2 inh inactive | Thrombin inh inactive
Cc1cc(C)c(S(=O)(=O)N2C[C@H]3CON(C)[C@H]3C[C@H]2c2ccc(N3CCCCC3)cc2)c(C)c1	Rpn11 inh 77 (no result: TPT1 inh) | Rpn11 confirm 96 | MMP-2 inh inactive | Thrombin inh 87
CCCCC(=O)c1ccc(O)cc1	none
Cc1cc(SCC(=O)c2ccc(Cl)cc2)nc(=O)[nH]1	Rpn11 inh 37 | Rpn11 confirm inactive | MMP-2 inh inactive | Thrombin inh inactive
Cc1ccc[n+](-c2nc3ccccc3nc2[N-]S(=O)(=O)c2ccccc2)c1	none
CC(=NOC(=O)c1ccc(I)cc1)c1nccs1	none (no result: TPT1 inh)
CCCn1cc(SCC(=O)NC2CCCC2)c2ccccc21	none
O=C(NC(=S)Nc1cccc(NC(=S)NC(=O)c2ccccc2)c1)c1ccccc1	Rpn11 inh 40 (no result: TPT1 inh) | Rpn11 confirm inactive | MMP-2 inh 49 | Thrombin inh inactive
CCN(CC)S(=O)(=O)c1cc(NC(=O)COC(=O)CCc2nc3ccccc3s2)ccc1C	none
CCOC(=O)c1cc2occc2n1Cc1c(F)cccc1Cl	Rpn11 inh 42 | Rpn11 confirm inactive | MMP-2 inh inactive | Thrombin inh inactive
NC(=O)c1cccc(-c2ccnc3c2CC(C(=O)NCc2ccco2)O3)c1 (stereo not drawn)	none (no result: TPT1 inh)
O=C(COC(=O)c1ccc[nH]c1=O)Nc1cc(S(=O)(=O)N2CCCCCC2)ccc1Cl	none (no result: TPT1 inh)
Nc1nc2ccccc2n1C(=O)c1ccco1	Rpn11 inh 48 (no result: TPT1 inh) | Rpn11 confirm inactive | MMP-2 inh inactive | Thrombin inh inactive
CCc1ccc(NC(=O)CS(=O)CC(=O)Nc2ccc(N3CCOCC3)cc2)cc1 (stereo not drawn)	Rpn11 inh 52 | Rpn11 confirm inactive | MMP-2 inh inactive | Thrombin inh inactive
